{"source": "ChEMBL document CHEMBL1140859", "about": "“Design and synthesis of some thiazolyl and thiadiazolyl derivatives of antipyrine as potential non-acidic anti-inflammatory, analgesic and antimicrobial agents” (Bioorg Med Chem, 2009)", "key": {"Rattus norvegicus [1]": {"test_system": "Rattus norvegicus", "assay": "Antiinflammatory activity against formalin-induced paw edema in anaesthetized Albino rat acute inflammatory model at 20 mg/kg, po dosed 1 hr before formalin challenge assessed after 1 hr", "assay_type": "functional", "summary_of_the_method": "(§1)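 Rats in groups of five plus control; test compounds 20 mg/kg po, diclofenac Na 10 mg/kg po, given 1 h before 0.1 mL 2% formalin injected subplantar into left hind paw under light ether anaesthesia. Paw volume by water plethysmometer at 0 and 1, 2, 3, 4 h after formalin; % anti-inflammatory activity versus control; mean ± SE, N = 5.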"}, "Rattus norvegicus [2]": {"test_system": "Rattus norvegicus", "assay": "Antiinflammatory activity against formalin-induced paw edema in anaesthetized Albino rat acute inflammatory model at 20 mg/kg, po dosed 1 hr before formalin challenge assessed after 2 hrs", "assay_type": "functional", "summary_of_the_method": "as §1"}, "Rattus norvegicus [3]": {"test_system": "Rattus norvegicus", "assay": "Antiinflammatory activity against formalin-induced paw edema in anaesthetized Albino rat acute inflammatory model at 20 mg/kg, po dosed 1 hr before formalin challenge assessed after 3 hrs", "assay_type": "functional", "summary_of_the_method": "as §1"}, "Rattus norvegicus [4]": {"test_system": "Rattus norvegicus", "assay": "Antiinflammatory activity against formalin-induced paw edema in anaesthetized Albino rat acute inflammatory model at 20 mg/kg, po dosed 1 hr before formalin challenge assessed after 4 hrs", "assay_type": "functional", "summary_of_the_method": "as §1"}, "Rattus norvegicus [5]": {"test_system": "Rattus norvegicus", "assay": "Antiinflammatory activity against formalin-induced paw edema in anaesthetized Albino rat sub-acute inflammatory model at 20 mg/kg, po measured on day 1", "assay_type": "functional", "summary_of_the_method": "(§2)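 Sub-acute paw edema: test compounds 20 mg/kg po daily for 7 days, diclofenac Na 10 mg/kg po; 0.1 mL 2% formalin injected subplantar into left hind paw under light ether anaesthesia on days 1 and 3, 1 h after dosing. Paw volume measured on day 1 and day 8; % anti-inflammatory activity; N = 5 rats.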"}, "Rattus norvegicus [6]": {"test_system": "Rattus norvegicus", "assay": "Antiinflammatory activity against formalin-induced paw edema in anaesthetized Albino rat sub-acute inflammatory model at 20 mg/kg, po for 7 days measured on day 8", "assay_type": "functional", "summary_of_the_method": "as §2"}, "Rattus norvegicus [7]": {"test_system": "Rattus norvegicus", "assay": "Antiinflammatory activity against turpentine oil-induced granuloma pouch in anaesthetized Albino rat sub-acute inflammatory model at 20 mg/kg, po 1 hr before turpentine oil challenge for 7 days assessed after 8 days", "assay_type": "functional", "summary_of_the_method": "(§3)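 Dorsal subcutaneous pouch made in ether-anaesthetised rats with 2 mL air, then 0.5 mL turpentine oil. Test compounds 20 mg/kg po, diclofenac Na 10 mg/kg po, started 1 h before turpentine and continued 7 days. Exudate aspirated on day 8 under anaesthesia; volume measured; % inhibition = (Vcontrol − Vtreated)/Vcontrol × 100; N = 5.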"}, "Rattus norvegicus [8]": {"test_system": "Rattus norvegicus", "assay": "Toxicity in Albino rat assessed as induction of gastric ulceration at 300 mg/kg, po twice a day after 2 hrs", "assay_type": "organism-based, Stomach", "parameters": "dose 300 mg/kg, route oral", "conditions": "in vivo", "summary_of_the_method": "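Male albino rats (180–200 g), five per group, fasted 12 h with water ad libitum. Oral dosing at 300 mg/kg; the results text gives two doses at a 2 h interval, while the methods give two equal doses at 0 and 12 h over three days. Controls received 1% gum acacia orally. Rats were killed with ether 6 h after the last dose, and stomachs were inspected grossly for ulceration and hyperemia.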"}, "[9]": {"assay": "Acute toxicity in Albino rat after 24 hrs", "assay_type": "organism-based", "conditions": "in vivo, read-out: ALD50", "summary_of_the_method": "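Male rats, 180–200 g, groups of five, fasted 24 h before dosing; compounds given orally in graded doses of 0.1–3.0 g/kg; mortality recorded at each dose level after 24 h to estimate approximate acute lethal dose (ALD50).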"}, "Rattus norvegicus [10]": {"test_system": "Rattus norvegicus", "assay": "Analgesic activity in Albino rat assessed as tail withdrawal response at 20 mg/kg, po after 1 hr", "assay_type": "functional", "summary_of_the_method": "(§4)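 Male albino rats, 120–150 g, groups of five plus untreated control; test compounds 20 mg/kg po, diclofenac Na 10 mg/kg po. Tail immersed in 55 °C water; withdrawal reaction time read 1, 2 and 3 h after dosing; percentage increase in reaction time over basal computed; mean ± SE of five animals.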"}, "Rattus norvegicus [11]": {"test_system": "Rattus norvegicus", "assay": "Analgesic activity in Albino rat assessed as tail withdrawal response at 20 mg/kg, po after 2 hrs", "assay_type": "functional", "summary_of_the_method": "as §4"}, "Rattus norvegicus [12]": {"test_system": "Rattus norvegicus", "assay": "Analgesic activity in Albino rat assessed as tail withdrawal response at 20 mg/kg, po after 3 hrs", "assay_type": "functional", "summary_of_the_method": "as §4"}, "Staphylococcus aureus": {"test_system": "Staphylococcus aureus", "assay": "Antimicrobial activity against Staphylococcus aureus ATCC 6538 after 24 hrs by twofold serial dilution method", "assay_type": "functional", "conditions": "ATCC 6538, 24 h", "summary_of_the_method": "(§5)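 Broth microdilution in Müller–Hinton broth on compounds with agar-diffusion inhibition zones ≥14 mm (disks with 1 mg/mL in DMSO, 37 °C, 24 h, triplicate).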"}, "Bacillus subtilis": {"test_system": "Bacillus subtilis", "assay": "Antimicrobial activity against Bacillus subtilis NRRL B-14819 after 24 hrs by twofold serial dilution method", "assay_type": "functional", "summary_of_the_method": "as §5"}, "Micrococcus luteus": {"test_system": "Micrococcus luteus", "assay": "Antimicrobial activity against Micrococcus luteus ATCC 21881 after 24 hrs by twofold serial dilution method", "assay_type": "functional", "conditions": "ATCC 21881, 24 h", "summary_of_the_method": "as §5"}, "Escherichia coli": {"test_system": "Escherichia coli", "assay": "Antimicrobial activity against Escherichia coli ATCC 25922 after 24 hrs by twofold serial dilution method", "assay_type": "functional", "conditions": "ATCC 25922, 24 h", "summary_of_the_method": "as §5"}, "Pseudomonas aeruginosa": {"test_system": "Pseudomonas aeruginosa", "assay": "Antimicrobial activity against Pseudomonas aeruginosa ATCC 27853 after 24 hrs by twofold serial dilution method", "assay_type": "functional", "conditions": "ATCC 27853, 24 h", "summary_of_the_method": "as §5"}, "Klebsiella pneumoniae": {"test_system": "Klebsiella pneumoniae", "assay": "Antimicrobial activity against Klebsiella pneumoniae clinical isolate after 24 hrs by twofold serial dilution method", "assay_type": "functional", "summary_of_the_method": "as §5"}, "Rattus norvegicus [13]": {"test_system": "Rattus norvegicus", "assay": "Antiinflammatory activity against formalin-induced paw edema in anaesthetized Albino rat acute inflammatory model at 10 mg/kg, po dosed 1 hr before formalin challenge assessed after 1 hr", "assay_type": "functional", "summary_of_the_method": "as §1"}, "Rattus norvegicus [14]": {"test_system": "Rattus norvegicus", "assay": "Antiinflammatory activity against formalin-induced paw edema in anaesthetized Albino rat acute inflammatory model at 10 mg/kg, po dosed 1 hr before formalin challenge assessed after 2 hrs", "assay_type": "functional", "summary_of_the_method": "as §1"}, "Rattus norvegicus [15]": {"test_system": "Rattus norvegicus", "assay": "Antiinflammatory activity against formalin-induced paw edema in anaesthetized Albino rat acute inflammatory model at 10 mg/kg, po dosed 1 hr before formalin challenge assessed after 3 hrs", "assay_type": "functional", "summary_of_the_method": "as §1"}, "Rattus norvegicus [16]": {"test_system": "Rattus norvegicus", "assay": "Antiinflammatory activity against formalin-induced paw edema in anaesthetized Albino rat acute inflammatory model at 10 mg/kg, po dosed 1 hr before formalin challenge assessed after 4 hrs", "assay_type": "functional", "summary_of_the_method": "as §1"}, "Rattus norvegicus [17]": {"test_system": "Rattus norvegicus", "assay": "Antiinflammatory activity against formalin-induced paw edema in anaesthetized Albino rat sub-acute inflammatory model at 10 mg/kg, po measured on day 1", "assay_type": "functional", "summary_of_the_method": "as §2"}, "Rattus norvegicus [18]": {"test_system": "Rattus norvegicus", "assay": "Antiinflammatory activity against formalin-induced paw edema in anaesthetized Albino rat sub-acute inflammatory model at 10 mg/kg, po for 7 days measured on day 8", "assay_type": "functional", "summary_of_the_method": "as §2"}, "Rattus norvegicus [19]": {"test_system": "Rattus norvegicus", "assay": "Antiinflammatory activity against turpentine oil-induced granuloma pouch in anaesthetized Albino rat sub-acute inflammatory model at 10 mg/kg, po 1 hr before turpentine oil challenge for 7 days assessed after 8 days", "assay_type": "functional", "summary_of_the_method": "as §3"}, "Rattus norvegicus [20]": {"test_system": "Rattus norvegicus", "assay": "Analgesic activity in Albino rat assessed as tail withdrawal response at 10 mg/kg, po after 1 hr", "assay_type": "functional", "summary_of_the_method": "as §4"}, "Rattus norvegicus [21]": {"test_system": "Rattus norvegicus", "assay": "Analgesic activity in Albino rat assessed as tail withdrawal response at 10 mg/kg, po after 2 hrs", "assay_type": "functional", "summary_of_the_method": "as §4"}, "Rattus norvegicus [22]": {"test_system": "Rattus norvegicus", "assay": "Analgesic activity in Albino rat assessed as tail withdrawal response at 10 mg/kg, po after 3 hrs", "assay_type": "functional", "summary_of_the_method": "as §4"}}}
{"compound": "Cc1c(NC(=O)c2sc(=S)n(-c3ccccc3)c2NC(=S)Nc2ccccc2)c(=O)n(-c2ccccc2)n1C", "values": [{"measurement": "Activity", "setting": "Rattus norvegicus [1]", "result": 30, "unit": "%"}, {"measurement": "Activity", "setting": "Rattus norvegicus [2]", "result": 37, "unit": "%"}, {"measurement": "Activity", "setting": "Rattus norvegicus [3]", "result": 41, "unit": "%"}, {"measurement": "Activity", "setting": "Rattus norvegicus [4]", "result": 40, "unit": "%"}, {"measurement": "Activity", "setting": "Rattus norvegicus [5]", "result": 40, "unit": "%"}, {"measurement": "Activity", "setting": "Rattus norvegicus [6]", "result": 39, "unit": "%"}, {"measurement": "Activity", "setting": "Rattus norvegicus [7]", "result": 65, "unit": "%"}, {"measurement": "Activity", "setting": "Rattus norvegicus [8]", "result": "Non-toxic"}, {"measurement": "LD50 at 24 h", "setting": "[9]", "result": "> 3000", "unit": "mg/kg"}, {"measurement": "Activity", "setting": "Rattus norvegicus [10]", "result": 48, "unit": "%"}, {"measurement": "Activity", "setting": "Rattus norvegicus [11]", "result": 70, "unit": "%"}, {"measurement": "Activity", "setting": "Rattus norvegicus [12]", "result": 82, "unit": "%"}, {"measurement": "MIC", "setting": "Staphylococcus aureus", "result": 50, "unit": "µg/mL"}, {"measurement": "MIC", "setting": "Bacillus subtilis", "result": 12.5, "unit": "µg/mL"}, {"measurement": "MIC", "setting": "Micrococcus luteus", "result": 50, "unit": "µg/mL"}, {"measurement": "MIC", "setting": "Escherichia coli", "result": 50, "unit": "µg/mL"}, {"measurement": "MIC", "setting": "Pseudomonas aeruginosa", "result": 50, "unit": "µg/mL"}, {"measurement": "MIC", "setting": "Klebsiella pneumoniae", "result": 50, "unit": "µg/mL"}]}
{"compound": "O=C([O-])Cc1ccccc1Nc1c(Cl)cccc1Cl.[Na+]", "note": "[DICLOFENAC SODIUM]", "values": [{"measurement": "Activity", "setting": "Rattus norvegicus [13]", "result": 17, "unit": "%"}, {"measurement": "Activity", "setting": "Rattus norvegicus [14]", "result": 40, "unit": "%"}, {"measurement": "Activity", "setting": "Rattus norvegicus [15]", "result": 44, "unit": "%"}, {"measurement": "Activity", "setting": "Rattus norvegicus [16]", "result": 45, "unit": "%"}, {"measurement": "Activity", "setting": "Rattus norvegicus [17]", "result": 40, "unit": "%"}, {"measurement": "Activity", "setting": "Rattus norvegicus [18]", "result": 46, "unit": "%"}, {"measurement": "Activity", "setting": "Rattus norvegicus [19]", "result": 73, "unit": "%"}, {"measurement": "Activity", "setting": "Rattus norvegicus [8]", "result": "Toxic"}, {"measurement": "Activity", "setting": "Rattus norvegicus [20]", "result": 26, "unit": "%"}, {"measurement": "Activity", "setting": "Rattus norvegicus [21]", "result": 55, "unit": "%"}, {"measurement": "Activity", "setting": "Rattus norvegicus [22]", "result": 79, "unit": "%"}]}
